Experimental findings from ChEMBL document CHEMBL3585255, “The Cephalostatins. 24. Isolation, Structure, and Cancer Cell Growth Inhibition of Cephalostatin 20” (2015) are described below.

Common to all, as to type: functional
Experiment [1] is described as follows: Cytotoxicity against human BxPC3 cells after 48 hrs by sulforhodamine B assay. The following applies: BXPC-3, 48 h. In a few lines: (§1)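 Cells in RPMI1640 with 5% fetal bovine serum were plated in 96-well plates and incubated 24 h before serial dilutions of compound were added. After 48 h exposure, cells were fixed with trichloroacetic acid and stained with sulforhodamine B, and optical density was read on a plate reader. GI50, the concentration giving 50% reduction in net protein increase, was calculated from the OD data.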

The subject of the next experiment is MCF7. Put plainly: Cytotoxicity against human MCF7 cells after 48 hrs by sulforhodamine B assay. The conditions noted are these: MCF7, 48 h. In a few lines:
as §1
On the technique in general: In SRB staining, fixed cells bind dye roughly in proportion to their protein.

The test system of a further experiment is SF-268. Put plainly: Cytotoxicity against human SF268 cells after 48 hrs by sulforhodamine B assay. The following applies: SF-268, 48 h. The method, boiled down:
as §1

In the next experiment the test system is NCI-H460. The experiment is described as follows: Cytotoxicity against human NCI-H460 cells after 48 hrs by sulforhodamine B assay. The conditions noted are these: NCI-H460, 48 h. In a few lines: as §1
Experiment [2] in a line: Cytotoxicity against human KM20L2 cells after 48 hrs by sulforhodamine B assay. The conditions noted are these: KM-20L2, 48 h. The method, boiled down:
as §1

The subject of the next experiment is DU-145. The experiment is described as follows: Cytotoxicity against human DU145 cells after 48 hrs by sulforhodamine B assay. The following applies: DU-145, 48 h. In a few lines: as §1

For `C[C@@H]1[C@H]2CC=C3[C@H]4CC[C@H]5Cc6nc7c(nc6C[C@]5(C)[C@@]4(O)CC(=O)[C@@]32CO[C@]12OC(C)(C)C[C@H]2O)C[C@@H]1CC[C@H]2C3=C[C@@H]4O[C@]5(O[C@](C)(CO)C[C@H]5O)[C@@H](C)[C@]4(O)[C@@]3(C)[C@H](O)C[C@@H]2[C@@]1(C)C7` [CEPHALOSTATIN 17], the GI50 in experiment [1] came out at 0.36 nM; in the experiment with MCF7, 0.43 nM; in the experiment with SF-268, 2.7 nM; with NCI-H460, 0.46 nM; in experiment [2], 0.58 nM; in the experiment with DU-145, 3.3 nM.

In the case of `CO[C@H]1c2nc3c(nc2C[C@@H]2CC[C@H]4C5=C[C@@H]6O[C@]7(O[C@](C)(CO)C[C@H]7O)[C@@H](C)[C@]6(O)[C@@]5(C)[C@H](O)C[C@@H]4[C@]21C)C[C@@]1(C)[C@@H](CC[C@H]2C4=CC[C@@H]5[C@H](C)[C@@]6(OC[C@]45C(=O)C[C@@H]21)OC(C)(C)C[C@H]6O)C3` [CEPHALOSTATIN 18], the GI50 in experiment [1] was determined as 3.3 nM; in the experiment with MCF7 it was 3.3 nM; with SF-268, 7.8 nM; in the experiment on NCI-H460, 2.8 nM; in experiment [2] it was 3.1 nM; in the experiment on DU-145, 20 nM.

For `CO[C@H]1c2nc3c(nc2C[C@@H]2CC[C@H]4C5=CC[C@@H]6[C@H](C)[C@@]7(OC[C@]56C(=O)C[C@@H]4[C@]21C)OC(C)(C)C[C@H]7O)C[C@@]1(C)[C@@H](CC[C@H]2C4=C[C@@H]5O[C@]6(O[C@](C)(CO)C[C@H]6O)[C@@H](C)[C@]5(O)[C@@]4(C)[C@H](O)C[C@@H]21)C3` [CEPHALOSTATIN 19], the GI50 is 3.9 nM in experiment [1]; 7.4 nM in the experiment with MCF7; 78 nM with SF-268; 5.3 nM with NCI-H460; 6.1 nM in experiment [2]; 30 nM with DU-145.

For orientation: GI50 means the concentration that inhibits growth by half. The low end stands for greater sensitivity of the cells, the high end for lower sensitivity of the cells.
